The values below come from ChEMBL document CHEMBL5120929, “Inhibitor Screen Identifies Covalent Inhibitors of the Protein Histidine Phosphatase PHPT1” (ACS Med Chem Lett, 2022).

The source made the active and inactive calls. The calls are words filed in the database; no cut-off is given here.

As a reminder, the IC50 is the point on the concentration scale where inhibition reaches its midpoint. High values mean weaker potency in that assay, low ones greater potency in that assay. As usually defined, the Ki is the dissociation constant of the complex between target and ligand, obtained from inhibition or displacement.

Assay [1] concerns the target T1, 14 kDa phosphohistidine phosphatase (Homo sapiens) (UniProt Q9NRX4).
T1 sequence (whole entry): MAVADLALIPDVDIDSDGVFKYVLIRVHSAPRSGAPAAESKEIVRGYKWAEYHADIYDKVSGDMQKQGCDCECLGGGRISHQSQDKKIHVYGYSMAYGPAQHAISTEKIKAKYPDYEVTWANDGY
In words: Reversible inhibition of PHPT1 (unknown origin) at 1 mM using DiFMUP as fluorogenic substrate preincubated for 30 mins followed by substrate addition by dialysis method. The essentials: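 Reversibility was tested by measuring PHPT1 inhibition in the fluorogenic activity assay before and after dialysis.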

The target of assay [2] is T1, 14 kDa phosphohistidine phosphatase (Homo sapiens). The experiment in a line: Mixed inhibition of PHPT1 (unknown origin) assessed as change in Km and Vmax at above 150 uM using DifMUP as substrate by Michaelis-Menten based analysis.
In assay [3] the target is T2, 14 kDa phosphohistidine phosphatase (Homo sapiens, UniProt Q9NRX4).
T2 sequence (Q9NRX4 whole entry): T1 sequence (whole entry)
In words: Inhibition of PHPT1 (unknown origin) using DiFMUP as fluorogenic substrate incubated for 30 mins followed by substrate addition and measured every 60 seconds for 30 mins by fluorogenic assay.

Assay [4] concerns the target T1, 14 kDa phosphohistidine phosphatase (Homo sapiens). The experiment in a line: Competitive inhibition of PHPT1 (unknown origin) assessed as change in Km and Vmax at below 150 uM using DifMUP as substrate by Michaelis-Menten based analysis.
Assay [5] has as its target T2, 14 kDa phosphohistidine phosphatase. The experiment in a line: Inhibition of PHPT1 (unknown origin) assessed as inhibition constant measured up to 100 uM incubated up to 30 mins using DiFMUP as fluorogenic substrate by fluorogenic assay. A digest of the protocol:
(§1)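 Kinetics of time-dependent PHPT1 inactivation in the fluorogenic activity assay. Observed inactivation rate constants (kobs) were plotted against inhibitor concentration to obtain kinact and KI.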

The target of assay [6] is T1, 14 kDa phosphohistidine phosphatase (Homo sapiens). The experiment in a line: Time dependent inhibition of PHPT1 (unknown origin) at 10 uM using DiFMUP as fluorogenic substrate preincubated for 15 to 120 mins followed by substrate addition and measured for 30 mins by fluorogenic assay. Conditions: time 45-150 min, TDE = time-dependent effect.
Assay [7] has as its target T3, Mediator of RNA polymerase II transcription subunit 25 (Homo sapiens, UniProt Q71SY5).
T3 sequence (Q71SY5 whole entry): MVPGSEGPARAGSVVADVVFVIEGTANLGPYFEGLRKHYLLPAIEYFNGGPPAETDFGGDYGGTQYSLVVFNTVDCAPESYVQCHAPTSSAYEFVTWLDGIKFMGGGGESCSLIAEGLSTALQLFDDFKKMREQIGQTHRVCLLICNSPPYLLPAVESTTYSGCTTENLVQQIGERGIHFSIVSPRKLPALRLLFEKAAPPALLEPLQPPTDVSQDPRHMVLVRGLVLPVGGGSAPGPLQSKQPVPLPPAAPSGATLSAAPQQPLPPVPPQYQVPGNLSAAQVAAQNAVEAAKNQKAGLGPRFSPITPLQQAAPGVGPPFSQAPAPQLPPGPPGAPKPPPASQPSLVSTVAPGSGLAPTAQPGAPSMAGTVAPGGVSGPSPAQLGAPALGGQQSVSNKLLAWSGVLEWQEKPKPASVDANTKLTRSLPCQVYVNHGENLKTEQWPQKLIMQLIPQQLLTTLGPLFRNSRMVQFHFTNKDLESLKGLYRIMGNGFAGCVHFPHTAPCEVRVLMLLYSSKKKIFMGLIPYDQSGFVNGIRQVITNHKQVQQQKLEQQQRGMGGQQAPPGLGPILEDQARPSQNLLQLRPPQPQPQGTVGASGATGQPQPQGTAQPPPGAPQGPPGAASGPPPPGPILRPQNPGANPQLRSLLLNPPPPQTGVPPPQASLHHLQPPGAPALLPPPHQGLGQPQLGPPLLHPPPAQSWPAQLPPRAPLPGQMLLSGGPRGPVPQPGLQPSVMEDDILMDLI
In words: Inhibition of Med25 transcriptional activation in human MCF-7 cells by fluorescence polarization assay. It counts as cell-based. Conditions: mcf7.

The target in assay [8] is T1, 14 kDa phosphohistidine phosphatase (Homo sapiens). In words: Inhibition of PHPT1 (unknown origin) assessed as inactivation constant measured up to 100 uM incubated up to 30 mins using DiFMUP as fluorogenic substrate by fluorogenic assay. A digest of the protocol: as §1
Assay [9] shares this target. In words: Time dependent inhibition of PHPT1 (unknown origin) at 20 uM using DiFMUP as fluorogenic substrate preincubated for 15 to 120 mins followed by substrate addition and measured for 30 mins by fluorogenic assay. The following applies: time 45-150 min, TDE = time-dependent effect.

For the molecule `CC(=O)Nc1cc([As](=O)(O)O)ccc1O` [ACETARSONE], the inhibition entry in assay [1], in [2] and in [4] was “Active” each time. In assay [3], the IC50 turned out to be 100 µM.
For `Cc1cc(O)c(C=O)c2c1C(=O)Oc1c(C)c(O)c3c(c1O2)C(O)OC3=O` (centres undefined) [NORSTICTIC ACID], in assay [5], the Ki was determined as 90 µM. Moreover, the inhibition entry in assay [6] was “Tde”. Besides, the IC50 in [7] is 2.3 µM; in [3], 7.9 µM. In [8], the Kinact was 1.7 min⁻¹.
As for `O=[N+]([O-])c1cc([As](=O)(O)O)ccc1O` [ROXARSONE], the inhibition entry in [2] and in assay [4] was “Active” in each case. This molecule also came in with an IC50 in assay [3] of 80 µM.
For `COc1cc(C)c2c(c1C=O)Oc1c(c(C)c(O)c3c1C(O)OC3=O)OC2=O` (centres undefined) [STICTIC ACID], it took 22 µM to reach half-maximal inhibition in [3] (IC50). Moreover, the inhibition entry in assay [9] is “Tde”.
